This is an account of results in ChEMBL document CHEMBL1139436, “Quantitative structure-activity relationship of sesquiterpene lactones as inhibitors of the transcription factor NF-kappaB” (J Med Chem, 2004).

T1 sequence (P19838 whole entry, looked up): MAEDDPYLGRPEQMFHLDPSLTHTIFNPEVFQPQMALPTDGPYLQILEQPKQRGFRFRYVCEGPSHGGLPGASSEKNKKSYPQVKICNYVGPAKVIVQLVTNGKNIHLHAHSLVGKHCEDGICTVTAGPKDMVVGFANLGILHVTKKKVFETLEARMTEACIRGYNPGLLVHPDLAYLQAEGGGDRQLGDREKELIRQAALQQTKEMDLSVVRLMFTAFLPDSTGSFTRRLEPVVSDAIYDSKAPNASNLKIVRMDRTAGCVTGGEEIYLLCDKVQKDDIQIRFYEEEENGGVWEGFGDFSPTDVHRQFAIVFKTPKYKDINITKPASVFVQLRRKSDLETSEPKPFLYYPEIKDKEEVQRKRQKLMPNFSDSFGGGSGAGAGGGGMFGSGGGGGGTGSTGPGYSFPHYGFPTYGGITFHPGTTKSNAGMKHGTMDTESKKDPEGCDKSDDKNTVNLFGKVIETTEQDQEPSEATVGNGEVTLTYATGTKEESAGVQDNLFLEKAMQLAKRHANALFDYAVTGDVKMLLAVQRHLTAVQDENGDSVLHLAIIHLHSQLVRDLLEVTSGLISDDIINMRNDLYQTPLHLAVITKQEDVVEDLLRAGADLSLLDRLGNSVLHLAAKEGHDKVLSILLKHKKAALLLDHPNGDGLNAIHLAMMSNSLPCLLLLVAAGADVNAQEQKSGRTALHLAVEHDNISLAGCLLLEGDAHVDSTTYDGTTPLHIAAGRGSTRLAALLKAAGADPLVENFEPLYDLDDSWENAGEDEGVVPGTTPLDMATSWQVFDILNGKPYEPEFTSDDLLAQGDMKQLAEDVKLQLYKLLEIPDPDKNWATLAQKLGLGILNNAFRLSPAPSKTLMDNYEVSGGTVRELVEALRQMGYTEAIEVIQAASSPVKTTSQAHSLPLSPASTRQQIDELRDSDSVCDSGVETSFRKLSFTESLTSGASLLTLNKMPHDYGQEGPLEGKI
T1 sequence (Q00653 whole entry, looked up): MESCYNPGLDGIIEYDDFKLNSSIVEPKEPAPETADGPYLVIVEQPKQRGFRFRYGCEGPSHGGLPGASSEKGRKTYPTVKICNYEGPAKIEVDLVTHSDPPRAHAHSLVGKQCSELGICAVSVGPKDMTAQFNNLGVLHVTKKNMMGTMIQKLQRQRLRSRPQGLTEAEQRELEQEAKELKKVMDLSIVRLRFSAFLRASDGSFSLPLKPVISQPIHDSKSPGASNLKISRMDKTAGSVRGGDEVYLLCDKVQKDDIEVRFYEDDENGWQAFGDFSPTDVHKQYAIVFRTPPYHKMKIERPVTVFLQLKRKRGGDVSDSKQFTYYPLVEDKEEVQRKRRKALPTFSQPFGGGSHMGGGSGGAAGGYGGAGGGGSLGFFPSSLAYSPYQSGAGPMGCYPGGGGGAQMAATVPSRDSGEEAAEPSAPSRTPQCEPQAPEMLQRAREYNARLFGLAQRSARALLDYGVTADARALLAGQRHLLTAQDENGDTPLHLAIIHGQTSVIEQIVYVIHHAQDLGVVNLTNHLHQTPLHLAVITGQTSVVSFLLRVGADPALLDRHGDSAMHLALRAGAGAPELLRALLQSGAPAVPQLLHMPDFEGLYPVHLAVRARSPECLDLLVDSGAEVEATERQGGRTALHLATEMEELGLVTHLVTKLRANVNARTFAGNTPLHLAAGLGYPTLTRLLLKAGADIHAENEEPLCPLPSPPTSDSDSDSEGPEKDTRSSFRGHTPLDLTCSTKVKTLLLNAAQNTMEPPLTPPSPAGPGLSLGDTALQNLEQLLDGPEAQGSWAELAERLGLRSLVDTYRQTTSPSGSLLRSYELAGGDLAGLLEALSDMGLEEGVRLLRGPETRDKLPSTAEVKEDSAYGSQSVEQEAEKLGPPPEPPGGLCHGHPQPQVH
T1 sequence (Q04206 whole entry, looked up): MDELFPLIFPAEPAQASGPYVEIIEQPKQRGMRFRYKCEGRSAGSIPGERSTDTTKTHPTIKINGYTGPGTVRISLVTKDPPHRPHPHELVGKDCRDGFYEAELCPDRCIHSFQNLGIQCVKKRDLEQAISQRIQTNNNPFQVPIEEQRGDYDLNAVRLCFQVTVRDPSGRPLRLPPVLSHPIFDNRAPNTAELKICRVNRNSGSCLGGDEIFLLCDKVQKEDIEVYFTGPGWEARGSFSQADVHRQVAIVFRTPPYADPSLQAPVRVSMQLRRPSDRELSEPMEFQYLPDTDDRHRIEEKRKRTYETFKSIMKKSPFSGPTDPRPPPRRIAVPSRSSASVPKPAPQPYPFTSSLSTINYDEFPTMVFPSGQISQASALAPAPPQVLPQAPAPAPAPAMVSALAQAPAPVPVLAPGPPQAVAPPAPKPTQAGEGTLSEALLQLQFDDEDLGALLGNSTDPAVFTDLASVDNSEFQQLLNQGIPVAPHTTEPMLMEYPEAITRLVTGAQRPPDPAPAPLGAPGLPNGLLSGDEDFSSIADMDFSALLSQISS

The target of the first assay is T1, Nuclear factor NF-kappa-B complex (Homo sapiens) (UniProt Q00653+P19838+Q04206). Put plainly: (§1) Concentration required for complete inhibition of Nuclear factor kappa B DNA binding. In kind it is protein-complex assay. An outline of the steps:
(§2)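 Jurkat T cells (RPMI 1640, 10% FCS, penicillin/streptomycin) pretreated 1 h with sesquiterpene lactone, first at 10, 20, 50, 100 μM, then 1–5 μM or 200–300 μM as needed. Stimulated 1 h with 200 U/mL TNF-α. Total extracts (Totex high-salt buffer) analysed by EMSA with ³²P-labeled NF-κB oligonucleotide, 25 min at room temperature. IC100 is the lowest tested level fully blocking binding; intermediate values assigned the higher level. Each experiment reproduced at least once.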
`C=C1[C@@H]2[C@H]3OC(=O)C(=C)[C@@H]3CC[C@](C)(O)[C@@H]2C[C@@H]1O` registered an IC100 of 200 µM.
Turning to `C=C(C)C(=O)O[C@@H]1/C=C(/C=O)CCCC(=C)[C@H](O)[C@H]2OC(=O)C(=C)[C@@H]21`, the IC100 turned out to be 5 µM.
On the same count and under the same terms, next, `C=C1C(=O)O[C@H]2[C@H]1[C@@H](OC(=O)/C(C)=C/C)C/C(C)=C/C(=O)/C=C(/C)[C@@H]2O`: 10 µM; `C=C(C)C(=O)O[C@H]1[C@H]2C(=C)C(=O)O[C@@H]2[C@H]2O[C@]2(C)CC/C=C(/C=O)[C@@H]1O`: 10 µM; `C=C(C)C(=O)O[C@@H]1CC(C)=C2C(=O)C=C(C)[C@@H]2[C@H]2OC(=O)C(=C)[C@@H]21`: 10 µM.
Still for that read-out and setting: to `C=C(C)C(=O)O[C@H]1[C@H]2C(=C)C(=O)O[C@@H]2[C@@H](O)C(=C)CC/C=C(/C=O)[C@@H]1OC` belongs 50 µM; to `C=C1C(=O)O[C@@H]2/C=C(/C)C3=CC(=O)[C@@](C)(C[C@@H](OC(=O)/C(C)=C\C)[C@@H]12)O3`, 5 µM; to `C=C1C(=O)O[C@H]2C/C(CO)=C\CC/C(COC(=O)C(C)C)=C\C[C@H]12`, 50 µM.
Still for that read-out and setting: to `C=C(C)C(=O)O[C@@H]1/C=C(/C=O)[C@H](OC)CCC(=C)[C@H](O)[C@H]2OC(=O)C(=C)[C@@H]21` belongs 10 µM; to `C=C1C(=O)O[C@H]2[C@H]1[C@H](OC(=O)C(C)C)[C@@H](OC(C)=O)/C(C=O)=C\CCC1(CO1)[C@@H]2O` (some centres not stated), 5 µM; to `C=C(C)C(=O)O[C@H]1C[C@@]2(C)OC(=CC2=O)/C(CO)=C\[C@H]2OC(=O)C(=C)[C@H]12`, 20 µM.
`C=C1C(=O)O[C@H]2[C@H]1CCC(C)=C1C(=O)[C@H]3O[C@@]3(C)[C@@H]12` gave an IC100 of 5 µM.
As to `C=C1C(=O)O[C@@H]2/C=C(/COC(=O)C(C)C)CC/C=C(/CO)[C@H](O)C[C@@H]12`, the IC100 came to 100 µM.
`C=C(C)C(=O)O[C@@H]1C[C@](C)(O)[C@@H]2C(=O)C=C(C)[C@@H]2[C@H]2OC(=O)C(=C)[C@@H]21` had an IC100 of 50 µM.
On the same count and under the same terms, next, `C=C1C(=O)O[C@H]2C[C@H](C)C3=CC(=O)[C@H](C)C3C[C@H]12` (some centres not stated): 20 µM.
The compound `C=C1C(=O)O[C@@H]2[C@H]3C(C)=CC[C@H]3[C@](C)(O)C[C@H](O)[C@@H]12` displayed an IC100 of 100 µM.

The next assay deals with T1, Nuclear factor NF-kappa-B complex (Homo sapiens). Described as §1. In kind it is protein-complex assay. Details: unit not given here. An outline of the steps: as §2
The compound `C=C1[C@@H]2[C@H]3OC(=O)C(=C)[C@@H]3CC[C@](C)(O)[C@@H]2C[C@@H]1O` gave a pIC100 of -2.3.
With `C=C(C)C(=O)O[C@@H]1/C=C(/C=O)CCCC(=C)[C@H](O)[C@H]2OC(=O)C(=C)[C@@H]21`, the pIC100 was -0.69.
`C=C1C(=O)O[C@H]2[C@H]1[C@@H](OC(=O)/C(C)=C/C)C/C(C)=C/C(=O)/C=C(/C)[C@@H]2O`: the pIC100 was -1.
Take `C=C(C)C(=O)O[C@H]1[C@H]2C(=C)C(=O)O[C@@H]2[C@H]2O[C@]2(C)CC/C=C(/C=O)[C@@H]1O`: the pIC100 was -1.
With `C=C(C)C(=O)O[C@@H]1CC(C)=C2C(=O)C=C(C)[C@@H]2[C@H]2OC(=O)C(=C)[C@@H]21`, the pIC100 was -1.
The same measure, in the same setting: to `C=C(C)C(=O)O[C@H]1[C@H]2C(=C)C(=O)O[C@@H]2[C@@H](O)C(=C)CC/C=C(/C=O)[C@@H]1OC` belongs -1.3; to `C=C1C(=O)O[C@@H]2/C=C(/C)C3=CC(=O)[C@@](C)(C[C@@H](OC(=O)/C(C)=C\C)[C@@H]12)O3`, -0.39; to `C=C1C(=O)O[C@H]2C/C(CO)=C\CC/C(COC(=O)C(C)C)=C\C[C@H]12`, -1.69.
The compound `C=C(C)C(=O)O[C@@H]1/C=C(/C=O)[C@H](OC)CCC(=C)[C@H](O)[C@H]2OC(=O)C(=C)[C@@H]21` gave a pIC100 of -1.
On the same count and under the same terms, to `C=C1C(=O)O[C@H]2[C@H]1[C@H](OC(=O)C(C)C)[C@@H](OC(C)=O)/C(C=O)=C\CCC1(CO1)[C@@H]2O` (some centres not stated) belongs -0.69; to `C=C(C)C(=O)O[C@H]1C[C@@]2(C)OC(=CC2=O)/C(CO)=C\[C@H]2OC(=O)C(=C)[C@H]12`, -1.3; to `C=C1C(=O)O[C@H]2[C@H]1CCC(C)=C1C(=O)[C@H]3O[C@@]3(C)[C@@H]12`, -0.69.
Still for that read-out and setting: next, `C=C1C(=O)O[C@@H]2/C=C(/COC(=O)C(C)C)CC/C=C(/CO)[C@H](O)C[C@@H]12`: -2; `C=C(C)C(=O)O[C@@H]1C[C@](C)(O)[C@@H]2C(=O)C=C(C)[C@@H]2[C@H]2OC(=O)C(=C)[C@@H]21`: -1.69; `C=C1C(=O)O[C@H]2C[C@H](C)C3=CC(=O)[C@H](C)C3C[C@H]12` (some centres not stated): -1.3.
Still for that read-out and setting: to `C=C1C(=O)O[C@@H]2[C@H]3C(C)=CC[C@H]3[C@](C)(O)C[C@H](O)[C@@H]12` belongs -2.
